Test results taken from PMC6595297 (British Journal of Clinical Pharmacology, 2019).

Legend:
[1] = Phase I DDI study: pevonedistat plasma PK alone and with itraconazole; assay type: in vivo, human; conditions: for AUC(0-t) / AUC(0-inf) / Cmax / clearance / half-life: human, plasma; for AUC(0-t): AUClast; for Cmax: C max; for clearance: CL; for half-life: t 1/2, mean (standard deviation)
Outline: (§1)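 Single IV pevonedistat given on day 1 alone and on day 8 with the CYP3A inhibitor. K2EDTA plasma was sampled within 1 h predose, at end of infusion, and at 0.5, 1, 2, 3, 4, 8, 12, 24, 48 and 72 h postdose. Samples were assayed by two GLP-validated LC–MS/MS methods (0.0500–25.0 and 1.00–500 ng mL−1). Noncompartmental PK was used. Day 8/day 1 geometric mean ratios with 90% CIs came from ANOVA (subject random), back-transformed.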

[2] = Phase I DDI study: pevonedistat plasma PK alone and with fluconazole; assay type: in vivo, human
Outline: as §1

[3] = test system: multidrug resistance protein 1 (MDR1)/P‐glycoprotein (P‐gp); conditions: in vitro, ref data on file; cited from earlier work
CYP3A4 = conditions: in vitro metabolism studies, ref data on file; cited from earlier work
[4] = Pevonedistat 8 mg m^−2, + itraconazole (day 8) vs alone (day 1), n = 13
[5] = Pevonedistat 15 mg m^−2, + itraconazole (day 8) vs alone (day 1), n = 6
[6] = Pevonedistat 20 mg m^−2, + itraconazole (day 8) vs alone (day 1), n = 14
[7] = dose‐normalized PK, 8–20 mg m^−2 pooled, + itraconazole vs alone, n = 33
[8] = intravenous, 8 mg, geometric LS mean reference condition (day 1), Pevonedistat 8 mg m^−2 alone, itraconazole cohort, n = 13
[9] = intravenous, 15 mg, geometric LS mean reference condition (day 1), Pevonedistat 15 mg m^−2 alone, itraconazole cohort, n = 6
[10] = intravenous, 20 mg, geometric LS mean reference condition (day 1), Pevonedistat 20 mg m^−2 alone, itraconazole cohort, n = 14
[11] = intravenous, geometric LS mean test condition (day 8), Pevonedistat 8 mg m^−2 + itraconazole, n = 13, value from n − 1 patients
[12] = intravenous, geometric LS mean test condition (day 8), Pevonedistat 15 mg m^−2 + itraconazole, n = 6
[13] = intravenous, geometric LS mean test condition (day 8), Pevonedistat 20 mg m^−2 + itraconazole, n = 14
[14] = iv, 8 mg, geometric mean (% CV), 8 mg m^−2 IV single dose, – itraconazole (day 1), n=13
[15] = iv, 20 mg, geometric mean (% CV), 20 mg m^−2 IV single dose, – itraconazole (day 1), n=14
[16] = integrated analysis, 8–20 mg m^−2, n = 33
[17] = Pevonedistat 8 mg m^−2, + fluconazole (day 8) vs alone (day 1), n = 12
[18] = human, plasma, intravenous, 8 mg

NS(=O)(=O)OC[C@@H]1C[C@@H](n2ccc3c(N[C@H]4CCc5ccccc54)ncnc32)C[C@@H]1O [Pevonedistat]
AUClast, geometric LS mean ratio (test/reference) (90% CI) [1, 4]: 121.57 (110.92–133.24) %
AUC∞, geometric LS mean ratio (test/reference) (90% CI) [1, 4]: 122.95 (112.13–134.82) %
C max, geometric LS mean ratio (test/reference) (90% CI) [1, 4]: 113.05 (85.35–149.74) %
AUClast, geometric LS mean ratio (test/reference) (90% CI) [1, 5]: 130.16 (106.99–158.35) %
AUC∞, geometric LS mean ratio (test/reference) (90% CI) [1, 5]: 132.70 (111.10–158.49) %
C max, geometric LS mean ratio (test/reference) (90% CI) [1, 5]: 159.55 (89.97–282.96) %
AUClast, geometric LS mean ratio (test/reference) (90% CI) [1, 6]: 101.36 (90.72–113.23) %
AUC∞, geometric LS mean ratio (test/reference) (90% CI) [1, 6]: 100.89 (91.14–111.68) %
C max, geometric LS mean ratio (test/reference) (90% CI) [1, 6]: 77.26 (55.19–108.17) %
Dose‐normalized AUClast, geometric LS mean ratio (test/reference) (90% CI) [1, 7]: 113.61 (105.65–122.18) %
Dose‐normalized AUC∞, geometric LS mean ratio (test/reference) (90% CI) [1, 7]: 114.24 (106.54–122.50) %
Dose‐normalized C max, geometric LS mean ratio (test/reference) (90% CI) [1, 7]: 102.41 (83.12–126.19) %
AUC(0-t) [1, 8]: 459 ng·h/mL
AUC(0-inf) [1, 8]: 465 ng·h/mL
AUC(0-t) [1, 9]: 793 ng·h/mL
AUC(0-inf) [1, 9]: 798 ng·h/mL
AUC(0-t) [1, 10]: 1110 ng·h/mL
AUC(0-inf) [1, 10]: 1120 ng·h/mL
AUC(0-t) [1, 11]: 558 ng·h/mL
AUC(0-t) ([1]; intravenous, geometric LS mean test condition (day 8), Pevonedistat 15 mg m^−2 + itraconazole, n = 6, value from n − 1 patients): 1030 ng·h/mL
AUC(0-t) ([1]; intravenous, geometric LS mean test condition (day 8), Pevonedistat 20 mg m^−2 + itraconazole, n = 14, value from n − 1 patients): 1130 ng·h/mL
AUC(0-inf) [1, 11]: 572 ng·h/mL
AUC(0-inf) [1, 12]: 1060 ng·h/mL
AUC(0-inf) [1, 13]: 1130 ng·h/mL
Cmax ([1]; intravenous, geometric LS mean test condition (day 8), Pevonedistat 8 mg m^−2 + itraconazole, n = 13): 66.8 ng/mL
Cmax [1, 12]: 193 ng/mL
Cmax [1, 13]: 137 ng/mL
AUC(0-inf) [1, 14]: 465 ng·h/mL
clearance [1, 14]: 487 mL/min
half-life ([1]; iv, 8 mg, 8 mg m^−2 IV single dose, – itraconazole (day 1), n=13): 10.8 h
AUC(0-inf) ([1]; iv, 15 mg, geometric mean (% CV), 15 mg m^−2 IV single dose, – itraconazole (day 1), n=6): 798 ng·h/mL
half-life ([1]; iv, 15 mg, 15 mg m^−2 IV single dose, – itraconazole (day 1), n=6): 9.8 h
AUC(0-inf) [1, 15]: 1120 ng·h/mL
clearance [1, 15]: 597 mL/min
half-life ([1]; iv, 20 mg, 20 mg m^−2 IV single dose, – itraconazole (day 1), n=14): 10 h
half-life ([1]; iv, 8 mg m^−2 IV single dose, + itraconazole (day 8), n=13): 13.5 h
half-life ([1]; iv, 15 mg m^−2 IV single dose, + itraconazole (day 8), n=6): 11 h
half-life ([1]; iv, 20 mg m^−2 IV single dose, + itraconazole (day 8), n=14): 10.8 h
Dose‐normalized AUC∞ geometric mean ratio, presence vs. absence of itraconazole [1, 16]: 1.14
Increase in geometric mean dose‐normalized AUC∞ with itraconazole [1, 16]: 14%
AUC∞ geometric mean ratio, presence vs. absence of itraconazole ([1]; pevonedistat 8 mg m^−2): 1.23
Increase in pevonedistat plasma systemic exposure with concomitant itraconazole ([1]; pevonedistat 8 mg m^−2 single dose): 23%
AUC∞ geometric mean ratio, presence vs. absence of itraconazole ([1]; pevonedistat 20 mg m^−2): 1.01
AUClast, geometric LS mean ratio (test/reference) (90% CI) [2, 17]: 110.21 (102.34–118.69) %
AUC∞, geometric LS mean ratio (test/reference) (90% CI) [2, 17]: 110.66 (102.53–119.43) %
C max, geometric LS mean ratio (test/reference) (90% CI) [2, 17]: 98.75 (82.60–118.05) %
AUC(0-inf) [2, 18]: 450 ng·h/mL
AUC(0-t) [2, 18]: 445 ng·h/mL
Cmax [2, 18]: 51.6 ng/mL
AUC(0-inf) ([2]; human, plasma, iv, 8 mg): 450 ng·h/mL
Cmax ([2]; human, plasma, iv, 8 mg): 51.6 ng/mL
clearance ([2]; human, plasma, iv, 8 mg): 528 mL/min
half-life ([2]; human, plasma, iv, 8 mg): 11.1 h
AUC∞ geometric mean ratio, presence vs. absence of fluconazole ([2]; pevonedistat 8 mg m^−2, n = 12): 1.11
Substrate of MDR1/P‐gp [3]: substrate
Contribution of CYP3A4 to pevonedistat biotransformation (CYP3A4): 97%
